Source: ChEMBL document CHEMBL2424602, “Mannich bases of 7-piperazinylquinolones and kojic acid derivatives: synthesis, in vitro antibacterial activity and in silico study” (2013)
≈ marks a conversion by molar mass, not a printed value.

How the values were obtained:
Format in all cases: functional
Klebsiella pneumoniae = assay: Antibacterial activity against Klebsiella pneumoniae ATCC 10031 assessed as growth inhibition after 18 hrs by agar dilution method; conditions: ATCC 10031, 18 h
How it was run: (§1)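 MIC read by conventional agar dilution. Compounds were dissolved at 10.0 mg in 1 mL DMSO and diluted with 9 mL distilled water to make the stock. Two-fold serial dilutions were made in molten sterile Mueller-Hinton agar, with final levels starting at 100, 50, 25, 12.5, 6.25, 3.13, 1.56 and lower.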

Escherichia coli = assay: Antibacterial activity against Escherichia coli ATCC 8739 assessed as growth inhibition after 18 hrs by agar dilution method; conditions: ATCC 8739, 18 h; how it was run: as §1
Pseudomonas aeruginosa [1] = assay: Antibacterial activity against Pseudomonas aeruginosa ATCC 9027 assessed as growth inhibition after 18 hrs by agar dilution method; conditions: ATCC 9027, 18 h; how it was run: as §1
Bacillus spizizenii = assay: Antibacterial activity against Bacillus subtilis ATCC 6633 assessed as growth inhibition after 18 hrs by agar dilution method; conditions: ATCC 6633, 18 h; how it was run: as §1
[2] = test system: Staphylococcus epidermidis; assay: Antibacterial activity against Staphylococcus epidermidis ATCC 12228 assessed as growth inhibition after 18 hrs by agar dilution method; conditions: ATCC 12228, 18 h; how it was run: as §1
Staphylococcus aureus [3] = assay: Antibacterial activity against Staphylococcus aureus ATCC 6538 assessed as growth inhibition after 18 hrs by agar dilution method; conditions: ATCC 6538, 18 h; how it was run: as §1
Pseudomonas aeruginosa [4] = assay: Potency index, ratio of norfloxacin MIC to compound MIC for Pseudomonas aeruginosa ATCC 9027
Staphylococcus aureus [5] = assay: Potency index, ratio of norfloxacin MIC to compound MIC for Staphylococcus aureus ATCC 6538

Compound | MIC (Klebsiella pneumoniae) | MIC (Escherichia coli) | MIC (Pseudomonas aeruginosa [1]) | MIC (Bacillus spizizenii) | MIC [2] | MIC (Staphylococcus aureus [3]) | Ratio (Pseudomonas aeruginosa [4]) | Ratio (Staphylococcus aureus [5])
CCn1cc(C(=O)O)c(=O)c2cc(F)c(N3CCN(Cc4oc(CCl)cc(=O)c4O)CC3)cc21 | 0.78 µg/mL (≈ 1.59 µM) | 0.39 µg/mL (≈ 0.793 µM) | 1.56 µg/mL (≈ 3.17 µM) | 1.56 µg/mL (≈ 3.17 µM) | 1.56 µg/mL (≈ 3.17 µM) | 1.56 µg/mL (≈ 3.17 µM) |  | 
COc1c(N2CCN(Cc3oc(CCl)cc(=O)c3O)C(C)C2)c(F)cc2c(=O)c(C(=O)O)cn(C3CC3)c12 (stereo unspecified) | 1.56 µg/mL (≈ 2.85 µM) | 1.56 µg/mL (≈ 2.85 µM) | 0.78 µg/mL (≈ 1.42 µM) | 1.56 µg/mL (≈ 2.85 µM) | 1.56 µg/mL (≈ 2.85 µM) | 0.39 µg/mL (≈ 0.712 µM) |  | 
O=C(O)c1cn(C2CC2)c2cc(N3CCN(Cc4oc(CCl)cc(=O)c4O)CC3)c(F)cc2c1=O | 0.195 µg/mL (≈ 0.387 µM) | 0.78 µg/mL (≈ 1.55 µM) | 0.195 µg/mL (≈ 0.387 µM) | 0.39 µg/mL (≈ 0.774 µM) | 0.39 µg/mL (≈ 0.774 µM) | 0.097 µg/mL (≈ 0.192 µM) | 8 | 4
CCn1cc(C(=O)O)c(=O)c2cc(F)c(N3CCN(Cc4oc(CO)cc(=O)c4O)CC3)cc21 | 1.56 µg/mL (≈ 3.29 µM) | 0.78 µg/mL (≈ 1.65 µM) | 3.12 µg/mL (≈ 6.6 µM) | 0.78 µg/mL (≈ 1.65 µM) | 6.25 µg/mL (≈ 13.2 µM) | 3.12 µg/mL (≈ 6.6 µM) |  | 
CCn1cc(C(=O)O)c(=O)c2cc(F)c(N3CCN(Cc4oc(CO)cc(=O)c4O)C(C)C3)c(F)c21 (racemic) | 1.56 µg/mL (≈ 3.09 µM) | 0.39 µg/mL (≈ 0.772 µM) | 3.12 µg/mL (≈ 6.18 µM) | 3.12 µg/mL (≈ 6.18 µM) | 6.25 µg/mL (≈ 12.4 µM) | 3.12 µg/mL (≈ 6.18 µM) |  | 
CCn1cc(C(=O)O)c(=O)c2cc(F)c(N3CCN(Cc4oc(CO)cc(=O)c4O)CC3)nc21 | 12.5 µg/mL (≈ 26.3 µM) | 1.56 µg/mL (≈ 3.29 µM) | 12.5 µg/mL (≈ 26.3 µM) | 12.5 µg/mL (≈ 26.3 µM) | 12.5 µg/mL (≈ 26.3 µM) | 6.25 µg/mL (≈ 13.2 µM) |  | 
O=C(O)c1cn(C2CC2)c2cc(N3CCN(Cc4oc(CO)cc(=O)c4O)CC3)c(F)cc2c1=O | 1.56 µg/mL (≈ 3.21 µM) | 0.78 µg/mL (≈ 1.61 µM) | 1.56 µg/mL (≈ 3.21 µM) | 3.12 µg/mL (≈ 6.44 µM) | 3.12 µg/mL (≈ 6.44 µM) | 1.56 µg/mL (≈ 3.21 µM) |  | 
COc1c(N2CCN(Cc3oc(CO)cc(=O)c3O)C(C)C2)c(F)cc2c(=O)c(C(=O)O)cn(C3CC3)c12 (stereo unspecified) | 1.56 µg/mL (≈ 2.95 µM) | 0.39 µg/mL (≈ 0.737 µM) | 0.78 µg/mL (≈ 1.47 µM) | 3.12 µg/mL (≈ 5.9 µM) | 3.12 µg/mL (≈ 5.9 µM) | 0.78 µg/mL (≈ 1.47 µM) |  | 
CCn1cc(C(=O)O)c(=O)c2cc(F)c(N3CCNCC3)cc21 [NORFLOXACIN] | 0.39 µg/mL (≈ 1.22 µM) | 0.195 µg/mL (≈ 0.611 µM) | 1.56 µg/mL (≈ 4.89 µM) | 0.195 µg/mL (≈ 0.611 µM) | 0.39 µg/mL (≈ 1.22 µM) | 0.39 µg/mL (≈ 1.22 µM) |  | 
